These results are taken from paper PMC4306959 (Scientific Reports, 2015).

The target of test [1] is JNK3α1L144I (Homo sapiens, UniProt P53779, L144I). The test is described as follows: HTRF enzyme inhibition assay, JNK3 L144I mutant. It counts as biochemical. Conditions: read-out: Km value of ATP for JNK3 L144I. In outline: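 Human JNK3 39–402 L144I, made by PCR mutagenesis and expressed like WT, activated for 2 h at 30°C with MKK4/MKK7 (100 nM each) in HEPES pH 7.5, MgCl2, DTT, 200 μM ATP; activation checked by MS and Western. HTRF at 0.75 nM enzyme, 0.5 μM biotinylated FL-ATF-2, 1.25 μM ATP, 1 h. Top concentration 10,000 nM.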
On the technique in general: In TR-FRET formats the signal depends on donor and acceptor labels being close together.

Test [2] deals with JNK3. Conditions: cited from earlier work.
Test [3] deals with JNK2. As to conditions: cited from earlier work.

Sequence of JNK3α1L144I (P53779 39-402 L144I): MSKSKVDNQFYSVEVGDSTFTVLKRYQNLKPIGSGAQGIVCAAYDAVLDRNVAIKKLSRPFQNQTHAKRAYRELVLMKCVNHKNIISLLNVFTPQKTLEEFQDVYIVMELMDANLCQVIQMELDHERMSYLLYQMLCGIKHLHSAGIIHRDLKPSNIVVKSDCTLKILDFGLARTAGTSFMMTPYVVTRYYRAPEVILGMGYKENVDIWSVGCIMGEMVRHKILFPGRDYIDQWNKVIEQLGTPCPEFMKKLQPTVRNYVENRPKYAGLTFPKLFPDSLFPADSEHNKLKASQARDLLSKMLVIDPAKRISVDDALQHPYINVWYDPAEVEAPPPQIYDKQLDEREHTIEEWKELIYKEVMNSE

Usually Km stands for the substrate concentration at which the rate is half of its maximum. For the compound `Nc1ncnc2c1ncn2[C@@H]1O[C@H](COP(=O)(O)OP(=O)(O)OP(=O)(O)O)[C@@H](O)[C@H]1O` [ATP], in test [1], the Km came to 2.9 µM.
Consider `Cn1c(NC[C@@H](N)Cc2ccccc2)nc(-c2ccncc2)c(-c2ccc3ccccc3c2)c1=O` [AMG-548], for which, in test [2], the “Selectivity for JNK3 compared to JNK1” value is reported as 188 fold. Also, the “Selectivity for JNK2 compared to JNK1” value in test [3] is 294 fold.
